Measured values reported in ChEMBL document CHEMBL4342456, “Preventing Morphine-Seeking Behavior through the Re-Engineering of Vincamine's Biological Activity” (J Med Chem, 2020).
The source made the active and inactive calls. The rule behind the calls is not given here.

What was measured:
[1] = system: Mus musculus; assay: Suppression of drug-induced cocaine-seeking behavior in C57BL/6J mouse assessed as reduction in morphine-conditioned place preference at 60 nmol, icv administered 20 mins prior to behavioral morphine addition measured twice weekly for 7 weeks; assay type: functional, organism-based; conditions: in the assay text read “morphine-seeking” for “cocaine-seeking”
Procedure, shortened: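 Male C57BL/6J mice, 7–11 weeks, 20–33 g. Three-compartment counterbalanced place conditioning. Test agent given i.c.v. in 10% Solutol HS 15/90% saline, 20 min before morphine (10 mg/kg i.p., in 0.9% saline). Mice then confined 40 min in the paired outer chamber. Saline i.p. conditioning in the opposite chamber followed 4 h later. Preference was scored in a 30 min automated test. n = 16–30/group; two-way ANOVA with Tukey post hoc.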

[2] = biological target: Cannabinoid receptor 1 (Homo sapiens, UniProt P21554); assay: (§1) Antagonist activity at human Gi/o-coupled CNR1 expressed in CHOK1 cells assessed as inhibition in CP55940-induced beta-arrestin 2 recruitment at 20 uM incubated for 30 mins followed by CP55940 addition and measured after 90 or 180 mins by pathhunter beta-arrestin assay relative to control; assay type: cell-based
Procedure, shortened: (§2)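 PathHunter beta-arrestin recruitment, antagonist mode, run at DiscoverX. Cells seeded and held at 37 °C, then preincubated with test sample for 30 min at 37 °C or room temperature (1% vehicle). Agonist then added at EC80 for 90 or 180 min. IC50 comes from concentration–response runs in the same format.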

[3] = biological target: D(2) dopamine receptor (Homo sapiens) (UniProt P14416); assay: Antagonist activity at human Gi/o-coupled DRD2L expressed in CHOK1 cells assessed as inhibition in dopamine-induced beta-arrestin 2 recruitment at 20 uM incubated for 30 mins followed by dopamine addition and measured after 90 or 180 mins by pathhunter beta-arrestin assay relative to control; assay type: cell-based; procedure, shortened: as §2
[4] = biological target: T1, Prolactin-releasing peptide receptor (Homo sapiens) (UniProt P49683); assay: as §1, with “Gq-coupled PRLHR” for “Gi/o-coupled CNR1”, “prolactin releasing peptide (1 to 31)-induced” for “CP55940-induced”, “prolactin releasing peptide (1 to 31)” for “CP55940”; assay type: cell-based; procedure, shortened: as §2
T1 sequence (whole entry): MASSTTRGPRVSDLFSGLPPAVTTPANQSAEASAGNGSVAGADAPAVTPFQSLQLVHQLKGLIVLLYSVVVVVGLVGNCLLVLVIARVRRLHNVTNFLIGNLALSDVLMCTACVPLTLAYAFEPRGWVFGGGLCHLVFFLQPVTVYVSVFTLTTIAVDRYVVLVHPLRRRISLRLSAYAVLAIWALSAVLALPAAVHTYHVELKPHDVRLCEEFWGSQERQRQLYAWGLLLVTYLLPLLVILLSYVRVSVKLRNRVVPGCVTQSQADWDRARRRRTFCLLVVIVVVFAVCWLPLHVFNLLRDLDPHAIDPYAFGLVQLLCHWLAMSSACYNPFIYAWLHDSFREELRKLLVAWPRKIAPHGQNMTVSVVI

[5] = system: Mus musculus; assay: Suppression of drug-induced morphine-seeking behavior in C57BL/6J mouse assessed as reduction in stress-induced reinstatement of morphine-CPP at 60 nmol, icv administered 15 mins prior to testing by forced swim test
[6] = biological target: T2, Orexin receptor type 2 (Homo sapiens) (UniProt O43614); assay: Antagonist activity at human Gq-coupled HCRTR2 expressed in CHOK1 cells assessed as inhibition in Orexin A-induced beta-arrestin 2 recruitment at 20 uM incubated for 30 mins followed by Orexin A addition and measured after 90 or 180 mins by pathhunter beta-arrestin assay relative to control; assay type: cell-based; procedure, shortened: as §2
T2 sequence (whole entry): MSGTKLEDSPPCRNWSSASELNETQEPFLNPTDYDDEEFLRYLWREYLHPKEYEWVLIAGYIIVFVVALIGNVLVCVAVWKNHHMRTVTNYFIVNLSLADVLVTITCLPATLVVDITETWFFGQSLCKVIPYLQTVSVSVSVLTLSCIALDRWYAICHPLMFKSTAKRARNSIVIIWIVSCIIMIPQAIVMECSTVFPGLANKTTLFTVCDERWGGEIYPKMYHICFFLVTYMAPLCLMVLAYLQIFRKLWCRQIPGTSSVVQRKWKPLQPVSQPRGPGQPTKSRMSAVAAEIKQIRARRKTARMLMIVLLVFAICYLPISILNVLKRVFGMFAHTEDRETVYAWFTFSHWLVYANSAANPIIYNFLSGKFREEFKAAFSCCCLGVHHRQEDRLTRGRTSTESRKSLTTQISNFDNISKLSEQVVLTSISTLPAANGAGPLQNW

[7] = biological target: Cannabinoid receptor 2 (Homo sapiens, UniProt P34972); assay: Antagonist activity at human Gi/o-coupled CNR2 expressed in CHOK1 cells assessed as inhibition in CP55940-induced beta-arrestin 2 recruitment at 20 uM incubated for 30 mins followed by CP55940 addition and measured after 90 or 180 mins by pathhunter beta-arrestin assay relative to control; assay type: cell-based; procedure, shortened: as §2
[8] = biological target: T3, Orexin receptor type 2 (Homo sapiens, UniProt O43614); assay: Antagonist activity at human Gq-coupled HCRTR2 expressed in CHOK1 cells assessed as inhibition in Orexin A-induced beta-arrestin 2 recruitment incubated for 30 mins followed by Orexin A addition and measured after 90 or 180 mins by pathhunter beta-arrestin assay; assay type: cell-based
T3 sequence (O43614 whole entry): T2 sequence (whole entry)
Procedure, shortened: as §2, with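 “min. […]” for “min.”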

[9] = Stability of compound in pH 2.0 HCl aqueous solution assessed as parent compound remaining at 0.025 mmol measured after 24 hrs; assay type: physicochemical; conditions: read-out: Stability
Procedure, shortened: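 Acid stability: compound held 24 h at 37 °C in acidic aqueous media at pH 2.0 or pH 4.88. Percent recovery of parent compound was measured.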

[10] = Toxicity in C57BL/6J mouse at 60 nmol, icv measured for 2 days by conditioned place preference test; conditions: in vivo, icv_or_intrathecal, 48 h
[11] = biological target: T4, Muscarinic acetylcholine receptor M4 (Homo sapiens) (UniProt P08173); assay: as §1, with “Gs/Gi/o-coupled CHRM4” for “Gi/o-coupled CNR1”, “acetylcholine-induced” for “CP55940-induced”, “acetylcholine” for “CP55940”; assay type: cell-based; procedure, shortened: as §2
T4 sequence (whole entry): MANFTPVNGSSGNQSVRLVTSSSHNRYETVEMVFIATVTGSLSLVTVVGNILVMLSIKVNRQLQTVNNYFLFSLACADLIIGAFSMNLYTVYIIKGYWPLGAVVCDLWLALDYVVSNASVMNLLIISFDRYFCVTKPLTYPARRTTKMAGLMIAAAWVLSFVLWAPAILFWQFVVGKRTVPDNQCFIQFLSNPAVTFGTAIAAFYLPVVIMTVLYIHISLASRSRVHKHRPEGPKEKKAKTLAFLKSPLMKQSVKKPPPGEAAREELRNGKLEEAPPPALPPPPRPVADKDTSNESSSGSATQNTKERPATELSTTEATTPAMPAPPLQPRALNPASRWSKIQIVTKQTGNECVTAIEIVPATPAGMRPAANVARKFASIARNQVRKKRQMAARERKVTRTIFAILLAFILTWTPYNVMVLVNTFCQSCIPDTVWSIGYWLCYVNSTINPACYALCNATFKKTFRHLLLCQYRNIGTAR

Chain of Cannabinoid receptor 1 (P21554 whole entry): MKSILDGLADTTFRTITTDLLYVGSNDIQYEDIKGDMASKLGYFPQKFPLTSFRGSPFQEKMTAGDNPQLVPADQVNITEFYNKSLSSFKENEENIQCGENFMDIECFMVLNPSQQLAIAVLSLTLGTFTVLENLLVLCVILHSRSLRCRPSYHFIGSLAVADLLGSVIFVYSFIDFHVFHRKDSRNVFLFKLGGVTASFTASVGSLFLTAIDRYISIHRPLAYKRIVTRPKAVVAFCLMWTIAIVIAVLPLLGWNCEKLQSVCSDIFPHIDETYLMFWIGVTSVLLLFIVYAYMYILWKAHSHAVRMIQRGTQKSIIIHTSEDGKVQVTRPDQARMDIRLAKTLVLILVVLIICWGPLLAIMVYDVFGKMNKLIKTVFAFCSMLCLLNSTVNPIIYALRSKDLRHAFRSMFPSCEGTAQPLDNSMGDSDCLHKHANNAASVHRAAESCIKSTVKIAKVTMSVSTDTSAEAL
Chain of Cannabinoid receptor 2 (P34972 whole entry): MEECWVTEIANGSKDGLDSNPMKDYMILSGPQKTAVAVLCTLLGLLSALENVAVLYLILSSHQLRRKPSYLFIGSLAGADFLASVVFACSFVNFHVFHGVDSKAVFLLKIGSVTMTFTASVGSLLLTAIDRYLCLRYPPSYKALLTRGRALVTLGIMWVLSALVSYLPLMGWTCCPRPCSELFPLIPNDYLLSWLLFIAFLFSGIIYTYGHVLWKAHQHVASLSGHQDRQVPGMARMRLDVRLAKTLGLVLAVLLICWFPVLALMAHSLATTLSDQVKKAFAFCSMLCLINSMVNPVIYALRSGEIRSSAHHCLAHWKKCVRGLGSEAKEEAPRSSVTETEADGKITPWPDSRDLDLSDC
Chain of D(2) dopamine receptor (Homo sapiens) (P14416 whole entry): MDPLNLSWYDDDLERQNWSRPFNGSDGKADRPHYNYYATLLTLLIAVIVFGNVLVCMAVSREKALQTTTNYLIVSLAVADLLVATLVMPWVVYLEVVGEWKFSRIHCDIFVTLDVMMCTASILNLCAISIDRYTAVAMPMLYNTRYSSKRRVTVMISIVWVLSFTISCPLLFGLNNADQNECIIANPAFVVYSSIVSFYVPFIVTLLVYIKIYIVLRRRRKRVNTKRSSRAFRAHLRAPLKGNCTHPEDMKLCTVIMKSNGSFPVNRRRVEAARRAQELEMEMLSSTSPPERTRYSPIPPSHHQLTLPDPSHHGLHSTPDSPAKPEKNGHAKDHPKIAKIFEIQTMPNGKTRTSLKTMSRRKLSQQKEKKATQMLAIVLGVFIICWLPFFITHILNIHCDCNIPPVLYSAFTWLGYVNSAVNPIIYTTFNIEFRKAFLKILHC

- inhibition [2]: 48%
- inhibition [3]: 15%
- inhibition [4]: 59%
- inhibition [6]: 80%
- inhibition [7]: 60%
- IC50 [8]: 2260 nM
- remaining at 24 h, 0.025 mmol [9]: 92.1%
- inhibition [11]: 75%
Compound: CC[C@@]12CCCN3CCc4c([nH]c5ccccc45)[C@]31N(Cc1cn(Cc3ccccc3)nn1)C(=O)C2
- Activity [1]: Active
- Activity [5]: Active
- Activity [10]: Non-Toxic
